Measurements from ChEMBL document CHEMBL1141199, “N-benzylisatin sulfonamide analogues as potent caspase-3 inhibitors: synthesis, in vitro activity, and molecular modeling studies” (J Med Chem, 2005).

Legend:
Caspase-1 = biological target: T1, Caspase-1 (Homo sapiens, UniProt P29466); experiment: Inhibitory activity against caspase 1 using Ac-YVAD-AMC substrate
T1 sequence (P29466 whole entry): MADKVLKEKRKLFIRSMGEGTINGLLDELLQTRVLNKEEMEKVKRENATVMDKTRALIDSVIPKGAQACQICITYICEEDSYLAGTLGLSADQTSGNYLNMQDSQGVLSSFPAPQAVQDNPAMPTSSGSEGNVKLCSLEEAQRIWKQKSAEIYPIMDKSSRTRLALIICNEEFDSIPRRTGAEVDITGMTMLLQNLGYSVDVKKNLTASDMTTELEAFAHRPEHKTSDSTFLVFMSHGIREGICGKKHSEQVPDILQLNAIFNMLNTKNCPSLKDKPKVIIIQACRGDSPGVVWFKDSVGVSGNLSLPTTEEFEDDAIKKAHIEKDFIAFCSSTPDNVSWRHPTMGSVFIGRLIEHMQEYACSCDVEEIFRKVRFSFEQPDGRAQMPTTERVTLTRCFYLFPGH
In short: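 Substrate solution carried an extra 10 mM 2-mercaptoethanol. Inhibitors in DMSO were preincubated 30 min on ice, then run 1–2 h at 37 °C. AMC was read at ex 355/em 460 nm. Duplicates; IC50 is the mean of three experiments.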

Caspase-6 = biological target: T2, Caspase-6 (Homo sapiens, UniProt P55212); experiment: Inhibitory activity against caspase 6 using Ac-VEID-AMC substrate
T2 sequence (P55212 whole entry): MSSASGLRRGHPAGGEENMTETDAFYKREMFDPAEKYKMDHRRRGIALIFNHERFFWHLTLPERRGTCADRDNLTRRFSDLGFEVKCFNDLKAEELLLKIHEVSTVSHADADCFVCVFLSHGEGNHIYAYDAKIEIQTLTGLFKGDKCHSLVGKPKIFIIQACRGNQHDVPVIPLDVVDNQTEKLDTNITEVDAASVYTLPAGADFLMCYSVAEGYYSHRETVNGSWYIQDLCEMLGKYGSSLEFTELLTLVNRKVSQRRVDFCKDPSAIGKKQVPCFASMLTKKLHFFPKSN
In short: (§1)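 Substrates at 10 µM: Ac-DEVD-AMC (caspase-3), Ac-VEID-AMC (caspase-6), Ac-IETD-AMC (caspase-8). Serially diluted inhibitors were preincubated 30 min on ice, then run 1–2 h at 37 °C in 5% final DMSO. AMC fluorescence ex 355/em 460 nm. Duplicates; IC50 averaged over three experiments.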

Caspase-8 = Caspase-8 (Homo sapiens, UniProt Q14790); experiment: Inhibitory activity against caspase 8 using Ac-IETD-AMC substrate; in short: as §1
Caspase-3 = biological target: T3, Caspase-3 (Homo sapiens, UniProt P42574); experiment: Inhibitory activity against caspase 3 using Ac-DEVD-AMC substrate; in short: as §1
T3 sequence (P42574 whole entry): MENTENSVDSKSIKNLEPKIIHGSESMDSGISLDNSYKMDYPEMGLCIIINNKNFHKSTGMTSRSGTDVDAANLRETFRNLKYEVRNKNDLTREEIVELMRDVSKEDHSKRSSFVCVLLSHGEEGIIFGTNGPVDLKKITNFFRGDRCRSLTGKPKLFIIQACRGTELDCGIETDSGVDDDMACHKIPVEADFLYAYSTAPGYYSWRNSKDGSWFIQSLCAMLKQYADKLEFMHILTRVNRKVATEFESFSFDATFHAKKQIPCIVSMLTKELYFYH

Caspase-7 = biological target: T4, Caspase-7 (Homo sapiens, UniProt P55210); experiment: Inhibitory activity against caspase 7 using Ac-DEVD-AMC substrate
T4 sequence (P55210 whole entry): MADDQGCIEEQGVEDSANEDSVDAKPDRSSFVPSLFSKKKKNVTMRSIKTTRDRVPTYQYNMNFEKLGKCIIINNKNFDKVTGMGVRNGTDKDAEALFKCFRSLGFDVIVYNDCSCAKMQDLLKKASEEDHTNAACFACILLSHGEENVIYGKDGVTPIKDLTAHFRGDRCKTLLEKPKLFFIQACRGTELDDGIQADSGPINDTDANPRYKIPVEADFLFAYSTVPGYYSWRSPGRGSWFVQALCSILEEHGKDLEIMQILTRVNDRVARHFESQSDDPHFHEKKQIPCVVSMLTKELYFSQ
In short: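 Substrate solution held a further 10 mM 2-mercaptoethanol for full activation. Enzyme was used at a linear-range level. DMSO inhibitor dilutions (5% final) were preincubated 30 min on ice, then run 1–2 h at 37 °C. AMC read at 355/460 nm. Duplicates; IC50 is the mean of three runs.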

Chain of Caspase-8 (Q14790 217-374 limits assumed): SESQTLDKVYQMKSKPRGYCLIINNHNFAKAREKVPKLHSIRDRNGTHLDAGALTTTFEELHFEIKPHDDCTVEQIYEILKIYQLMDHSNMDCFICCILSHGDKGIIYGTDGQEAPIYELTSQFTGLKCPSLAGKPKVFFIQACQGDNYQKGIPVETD
Chain of Caspase-8 (Q14790 385-479 limits assumed): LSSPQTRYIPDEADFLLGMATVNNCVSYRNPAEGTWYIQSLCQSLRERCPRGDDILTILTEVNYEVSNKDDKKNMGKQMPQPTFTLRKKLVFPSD

Row | Compound | IC50 (Caspase-1) | IC50 (Caspase-6) | IC50 (Caspase-8) | IC50 (Caspase-3) | IC50 (Caspase-7)
1 | O=C1C(=O)N(Cc2ccnc(F)c2)c2ccc(S(=O)(=O)N3CC[C@H]3COc3ccccc3)cc21 | > 50 µM | > 5 µM | > 50 µM | – | –
2 | CSc1ccc(CN2C(=O)C(=O)c3cc(S(=O)(=O)N4CCC[C@H]4COc4cccnc4)ccc32)cc1 | > 50 µM | > 5 µM | > 50 µM | 0.0044 µM | 0.0233 µM
3 | CSc1ccc(CN2C(=O)C(=O)c3cc(S(=O)(=O)N4CCC[C@H]4COc4ccccc4)ccc32)cc1 | > 50 µM | > 5 µM | > 50 µM | 0.0124 µM | 0.041 µM
4 | CC(=O)Oc1ccc(CN2C(=O)C(=O)c3cc(S(=O)(=O)N4CCC[C@H]4COc4ccccc4)ccc32)cc1 | > 50 µM | > 5 µM | > 50 µM | 0.012 µM | 0.0348 µM
5 | O=C1C(=O)N(Cc2ccc(F)nc2)c2ccc(S(=O)(=O)N3CCC[C@H]3COc3ccccc3)cc21 | > 50 µM | > 5 µM | > 50 µM | – | –
6 | COc1ccc(CN2C(=O)C(=O)c3cc(S(=O)(=O)N4CC[C@H]4COc4ccccc4)ccc32)cc1 | > 50 µM | > 5 µM | > 50 µM | – | –
7 | CN1C(=O)C(=O)c2cc(S(=O)(=O)N3CCC[C@H]3COc3ccccc3)ccc21 | > 20 µM | > 5 µM | > 50 µM | 0.119 µM | 0.31 µM
8 | O=C1C(=O)N(Cc2ccc(F)nc2)c2ccc(S(=O)(=O)N3CC[C@H]3COc3ccccc3)cc21 | > 50 µM | > 5 µM | > 50 µM | – | –
9 | O=C1C(=O)N(Cc2cccc(F)n2)c2ccc(S(=O)(=O)N3CC[C@H]3COc3ccccc3)cc21 | > 10 µM | > 5 µM | > 50 µM | – | –
10 | CN1C(=O)C(=O)c2cc(S(=O)(=O)N3CC[C@H]3COc3ccccc3)ccc21 | > 10 µM | > 5 µM | > 50 µM | – | –
11 | CN1C(=O)C(=O)c2cc(S(=O)(=O)N3CCC[C@H]3COc3cccnc3)ccc21 | > 10 µM | > 5 µM | > 50 µM | 0.0233 µM | 0.0949 µM
12 | COc1ccc(CN2C(=O)C(=O)c3cc(S(=O)(=O)N4CCC[C@H]4COc4cccnc4)ccc32)cc1 | > 10 µM | > 5 µM | > 50 µM | 0.0039 µM | 0.0151 µM
13 | O=C1C(=O)N(Cc2ccc(F)cc2)c2ccc(S(=O)(=O)N3CCC[C@H]3COc3ccccc3)cc21 | > 50 µM | > 5 µM | > 50 µM | 0.0121 µM | 0.023 µM
14 | O=C1C(=O)N(Cc2cccc(F)n2)c2ccc(S(=O)(=O)N3CCC[C@H]3COc3ccccc3)cc21 | > 50 µM | > 5 µM | > 50 µM | – | –
15 | O=C1C(=O)N(Cc2ccnc(F)c2)c2ccc(S(=O)(=O)N3CCC[C@H]3COc3ccccc3)cc21 | > 50 µM | > 5 µM | > 50 µM | – | –
16 | CSc1ccc(CN2C(=O)C(=O)c3cc(S(=O)(=O)N4CC[C@H]4COc4ccccc4)ccc32)cc1 | > 50 µM | > 5 µM | > 50 µM | – | –
17 | O=C1C(=O)N(Cc2ccccc2)c2ccc(S(=O)(=O)N3CCC[C@H]3COc3ccccc3)cc21 | > 10 µM | > 5 µM | > 50 µM | – | –
18 | O=C1Nc2ccc(S(=O)(=O)N3CCC[C@H]3COc3ccccc3)cc2C1=O | > 10 µM | > 5 µM | > 50 µM | – | –

Second part, the compound after the results:

Row | IC50 (Caspase-1) | IC50 (Caspase-6) | IC50 (Caspase-8) | IC50 (Caspase-3) | IC50 (Caspase-7) | Compound
19 | > 5 µM | > 5 µM | > 50 µM | 0.0204 µM | 0.142 µM | O=C1Nc2ccc(S(=O)(=O)N3CCC[C@H]3COc3ccncc3)cc2C1=O
20 | > 5 µM | > 5 µM | > 50 µM | 0.0583 µM | 0.215 µM | O=C1Nc2ccc(S(=O)(=O)N3CCC[C@H]3COc3cccnc3)cc2C1=O
21 | > 10 µM | > 5 µM | > 50 µM | 0.0052 µM | 0.0141 µM | O=C1C(=O)N(Cc2ccccc2)c2ccc(S(=O)(=O)N3CCC[C@H]3COc3cccnc3)cc21
22 | > 10 µM | > 5 µM | > 50 µM | 0.0084 µM | 0.0151 µM | O=C1C(=O)N(Cc2ccc(F)cc2)c2ccc(S(=O)(=O)N3CCC[C@H]3COc3cccnc3)cc21
23 | > 10 µM | > 5 µM | > 50 µM | – | – | O=C1C(=O)N(Cc2ccccc2F)c2ccc(S(=O)(=O)N3CC[C@H]3COc3ccccc3)cc21
24 | > 10 µM | > 5 µM | > 50 µM | 0.0145 µM | 0.0218 µM | COc1ccc(CN2C(=O)C(=O)c3cc(S(=O)(=O)N4CCC[C@H]4COc4ccccc4)ccc32)cc1
25 | > 10 µM | > 5 µM | > 50 µM | – | – | O=C1Nc2ccc(S(=O)(=O)N3CC[C@H]3COc3ccccc3)cc2C1=O
26 | > 10 µM | > 5 µM | > 50 µM | – | – | O=C1C(=O)N(Cc2ccccc2)c2ccc(S(=O)(=O)N3CC[C@H]3COc3ccccc3)cc21
27 | > 10 µM | > 5 µM | > 50 µM | – | – | O=C1C(=O)N(Cc2ccc(F)cc2)c2ccc(S(=O)(=O)N3CC[C@H]3COc3ccccc3)cc21
28 | > 5 µM | > 5 µM | > 50 µM | – | – | O=C1C(=O)N(Cc2ccc(O)cc2)c2ccc(S(=O)(=O)N3CCC[C@H]3COc3ccccc3)cc21
